{"source": "ChEMBL document CHEMBL4699542", "about": "“Design and synthesis of novel methoxypyridine-derived gamma-secretase modulators” (Bioorg Med Chem, 2020)", "key": {"[1]": {"assay": "Ratio of drug concentration in CD-1 mouse brain to plasma at 5 mg/kg, po measured after 1 hr", "assay_type": "ADME, organism-based", "method_in_brief": "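Male CD-1 mice dosed once iv (1 mg/kg) or by oral gavage (5 mg/kg). Brain and plasma collected 1 h post dose (n=3/timepoint). Drug levels by HPLC/MS/MS; brain/plasma ratio calculated from these levels.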"}, "[2]": {"assay": "Bioavailability in CD-1 mouse at 1 mg/kg, iv administered as single dose measured up to 24 hrs", "assay_type": "ADME, organism-based", "details": "in vivo", "method_in_brief": "(§1)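 CD-1 mouse PK after single iv (1 mg/kg) and oral gavage (5 mg/kg) dosing, with plasma sampled to 24 h (n=3/timepoint) and measured by HPLC/MS/MS. F(%) = (AUC0-inf po × Dose iv)/(AUC0-inf iv × Dose po) × 100.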"}, "[3]": {"assay": "Ratio of drug concentration in CD-1 mouse brain to plasma at 1 mg/kg, iv measured after 1 hr"}, "[4]": {"assay": "AUClast in CD-1 mouse at 1 mg/kg, iv administered as single dose measured up to 24 hrs", "assay_type": "ADME, organism-based", "design": "route intravenous, dose 1 mg/kg, time <=24", "details": "in vivo", "method_in_brief": "(§2)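 Male CD-1 mice, 6–8 weeks old, single dose by tail vein (1 mg/kg, 3% NMP/45% PEG300/12% ethanol/40% water) or oral gavage (5 mg/kg, 5% NMP/95% PEG300). Retro-orbital plasma sampled 0.083 (iv only) to 24 h, n=3/timepoint, and analysed by HPLC/MS/MS. Non-compartmental analysis. Half-life taken from the terminal phase using ≥3 non-zero points after Tmax.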"}, "[5]": {"assay": "Metabolic stability in human liver microsomes assessed as parent compound remaining at 1 uM incubated for 30 mins", "assay_type": "ADME, Microsome", "details": "microsomes, 0.5 h, 1 µM", "method_in_brief": "(§3)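 Test compound at 1 μM incubated 30 min with human, rat or mouse liver microsomes (1 mg/mL); parent remaining expressed as %.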"}, "[6]": {"assay": "Tmax in CD-1 mouse at 1 mg/kg, iv administered as single dose measured up to 24 hrs", "assay_type": "ADME, organism-based", "details": "in vivo", "method_in_brief": "(§4)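 Male CD-1 mice, 6–8 weeks old, single tail-vein dose in 3% NMP/45% PEG300/12% ethanol/40% sterile water. Retro-orbital plasma (K3EDTA) taken at 0.083, 0.25, 0.5, 1, 2, 4, 8 and 24 h, n=3/timepoint, analysed by HPLC/MS/MS. Non-compartmental analysis (Model 201, uniform weighting); Tmax read directly from the data.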"}, "[7]": {"assay": "Kinetic aqueous solubility of the compound in pH 7.4 PBS buffer by UV/Visible absorbance analysis", "assay_type": "physicochemical", "details": "read-out: Kinetic_solubility", "method_in_brief": "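Kinetic solubility determined in PBS at pH 7.4 by UV/Vis absorbance, reported in μM.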"}, "[8]": {"test_system": "Gamma-secretase", "assay": "Inhibition of gamma secretase in human H4 cells overexpressing APP751 transfected with Myc-tagged Notch at 1 to 10 uM incubated for 24 hrs in presence of NICD by Western blot analysis", "details": "h4, 24 h"}, "[9]": {"assay": "AUC infinity in CD-1 mouse at 5 mg/kg, po administered as single dose measured up to 24 hrs", "assay_type": "ADME, organism-based", "design": "route oral, dose 5 mg/kg, time <=24", "details": "in vivo", "method_in_brief": "as §2"}, "[10]": {"assay": "Volume of distribution at steady state in CD-1 mouse at 1 mg/kg, iv administered as single dose measured up to 24 hrs", "assay_type": "ADME, organism-based", "details": "in vivo", "method_in_brief": "as §4"}, "[11]": {"assay": "AUClast in CD-1 mouse at 5 mg/kg, po administered as single dose measured up to 24 hrs", "assay_type": "ADME, organism-based", "design": "route oral, dose 5 mg/kg, time <=24", "details": "in vivo", "method_in_brief": "as §2"}, "[12]": {"assay": "Tmax in CD-1 mouse at 5 mg/kg, po administered as single dose measured up to 24 hrs", "assay_type": "ADME, organism-based", "details": "in vivo", "method_in_brief": "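Male CD-1 mice, 6–8 weeks old, single oral gavage dose in 5% NMP/95% PEG300. Plasma (K3EDTA, retro-orbital, under isoflurane) taken at 0.25, 0.5, 1, 2, 4, 8 and 24 h, n=3/timepoint, analysed by HPLC/MS/MS. Non-compartmental extravascular analysis (Model 200); Tmax taken directly from the data.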"}, "[13]": {"biological_target": "Cytochrome P450 2D6 (Homo sapiens, UniProt P10635)", "sequence (P10635 whole entry, canonical isoform)": "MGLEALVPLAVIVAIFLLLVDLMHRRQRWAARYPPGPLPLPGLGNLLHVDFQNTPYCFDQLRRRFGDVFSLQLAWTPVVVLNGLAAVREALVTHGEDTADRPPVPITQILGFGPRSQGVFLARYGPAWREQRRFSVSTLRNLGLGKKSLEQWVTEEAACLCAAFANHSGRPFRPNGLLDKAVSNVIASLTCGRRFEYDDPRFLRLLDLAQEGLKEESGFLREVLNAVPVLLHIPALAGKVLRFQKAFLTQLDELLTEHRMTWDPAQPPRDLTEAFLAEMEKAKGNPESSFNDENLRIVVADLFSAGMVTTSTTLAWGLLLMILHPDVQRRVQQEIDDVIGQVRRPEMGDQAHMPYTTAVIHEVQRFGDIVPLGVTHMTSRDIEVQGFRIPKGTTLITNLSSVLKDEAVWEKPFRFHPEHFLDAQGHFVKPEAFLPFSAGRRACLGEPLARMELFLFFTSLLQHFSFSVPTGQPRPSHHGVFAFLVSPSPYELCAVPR", "assay": "Inhibition of recombinant CYP2D6 (unknown origin) by fluorescence-based assay", "assay_type": "ADME", "method_in_brief": "(§5)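 Recombinant CYP isoforms (five tested) screened for inhibition in fluorescence-based assays; IC50 in μM.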"}, "[14]": {"assay": "Protein binding in plasma (unknown origin)", "assay_type": "ADME, cell-free"}, "[15]": {"assay": "Cmax in CD-1 mouse at 1 mg/kg, iv administered as single dose measured up to 24 hrs", "assay_type": "ADME, organism-based", "design": "route intravenous, dose 1 mg/kg, time <=24", "details": "in vivo", "method_in_brief": "as §2"}, "[16]": {"assay": "AUC infinity in CD-1 mouse at 1 mg/kg, iv administered as single dose measured up to 24 hrs", "assay_type": "ADME, organism-based", "design": "route intravenous, dose 1 mg/kg, time <=24", "details": "in vivo", "method_in_brief": "as §2"}, "[17]": {"biological_target": "Gamma-secretase", "assay": "Modulation of gamma secretase in human SH-SY5Y cells overexpressing wild type APP751 assessed as effect on amyloid beta38 level by meso scale discovery", "assay_type": "cell-based"}, "[18]": {"biological_target": "Voltage-gated inwardly rectifying potassium channel KCNH2 (Homo sapiens, UniProt Q12809)", "sequence (Q12809 whole entry)": "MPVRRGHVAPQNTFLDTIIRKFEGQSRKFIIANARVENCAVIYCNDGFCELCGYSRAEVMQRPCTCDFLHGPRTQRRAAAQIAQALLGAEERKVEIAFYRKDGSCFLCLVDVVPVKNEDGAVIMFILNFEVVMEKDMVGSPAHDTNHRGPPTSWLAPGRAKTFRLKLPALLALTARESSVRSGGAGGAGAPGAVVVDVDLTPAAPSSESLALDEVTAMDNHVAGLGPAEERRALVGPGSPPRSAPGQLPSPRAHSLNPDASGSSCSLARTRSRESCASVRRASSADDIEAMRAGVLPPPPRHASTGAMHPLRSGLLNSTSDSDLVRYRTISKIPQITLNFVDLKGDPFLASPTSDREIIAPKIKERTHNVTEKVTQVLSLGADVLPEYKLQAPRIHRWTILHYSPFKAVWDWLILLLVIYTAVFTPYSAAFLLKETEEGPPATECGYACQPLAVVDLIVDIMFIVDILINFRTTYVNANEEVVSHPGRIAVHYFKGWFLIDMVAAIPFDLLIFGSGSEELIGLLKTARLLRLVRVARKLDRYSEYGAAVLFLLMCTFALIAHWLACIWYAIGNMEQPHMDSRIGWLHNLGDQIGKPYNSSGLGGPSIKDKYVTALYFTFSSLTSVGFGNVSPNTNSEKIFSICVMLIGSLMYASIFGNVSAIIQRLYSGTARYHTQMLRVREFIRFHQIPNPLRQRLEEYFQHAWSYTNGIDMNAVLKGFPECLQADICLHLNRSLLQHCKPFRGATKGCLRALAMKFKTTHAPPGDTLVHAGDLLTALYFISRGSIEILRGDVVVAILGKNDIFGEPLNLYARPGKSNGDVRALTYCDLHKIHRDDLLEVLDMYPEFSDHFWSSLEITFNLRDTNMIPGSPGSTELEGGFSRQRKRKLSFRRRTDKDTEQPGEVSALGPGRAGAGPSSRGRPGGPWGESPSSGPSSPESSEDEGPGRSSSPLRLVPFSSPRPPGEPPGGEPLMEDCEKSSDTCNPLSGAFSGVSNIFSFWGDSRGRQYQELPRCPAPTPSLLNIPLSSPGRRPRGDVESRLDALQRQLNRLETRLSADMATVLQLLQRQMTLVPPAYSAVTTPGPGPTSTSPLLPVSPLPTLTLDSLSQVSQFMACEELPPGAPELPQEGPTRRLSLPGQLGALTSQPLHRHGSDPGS", "assay": "Inhibition of human ERG expressed in HEK293 cells by patch clamp assay", "assay_type": "cell-based"}, "[19]": {"assay": "Oral bioavailability in CD-1 mouse at 5 mg/kg administered as single dose measured up to 24 hrs", "assay_type": "ADME, organism-based", "details": "in vivo", "method_in_brief": "as §1"}, "[20]": {"biological_target": "Gamma-secretase (Homo sapiens) (UniProt Q96BI3+Q9NZ42+Q8WW43+P49768+Q92542+P49810)", "assay": "Modulation of gamma secretase in human SH-SY5Y cells overexpressing wild type APP751 assessed as effect on total amyloid beta level by meso scale discovery", "assay_type": "cell-based", "method_in_brief": "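SHSY5Y cells stably overexpressing wild-type human APP751 treated with the compound over a concentration range. Aβ38, Aβ40, Aβ42 and total Aβ in the medium measured by MSD triplex immunoassay (4G8 detection, 2 h at room temperature). Concentrations back-fitted from standard curves.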"}, "[21]": {"assay": "Cmax in CD-1 mouse at 5 mg/kg, po administered as single dose measured up to 24 hrs", "assay_type": "ADME, organism-based", "design": "route oral, dose 5 mg/kg, time <=24", "details": "in vivo", "method_in_brief": "as §2"}, "[22]": {"assay": "Half life in CD-1 mouse at 1 mg/kg, iv administered as single dose measured up to 24 hrs", "assay_type": "ADME, organism-based", "details": "mouse, in vivo, 1 mg/kg, 24 h", "method_in_brief": "as §2"}, "[23]": {"biological_target": "Gamma-secretase", "assay": "Modulation of gamma secretase in human SH-SY5Y cells overexpressing wild type APP751 assessed as effect on amyloid beta40 level by meso scale discovery", "assay_type": "cell-based"}, "[24]": {"assay": "Metabolic stability in rat liver microsomes assessed as parent compound remaining at 1 uM incubated for 30 mins", "assay_type": "ADME, Microsome", "details": "0.5 h", "method_in_brief": "as §3"}, "[25]": {"biological_target": "Gamma-secretase", "assay": "Modulation of gamma secretase in human SH-SY5Y cells overexpressing wild type APP751 assessed as effect on amyloid beta42 level by meso scale discovery", "assay_type": "cell-based"}, "[26]": {"biological_target": "T1, Cytochrome P450 1A2 (Homo sapiens, UniProt P05177)", "T1 sequence (P05177 whole entry)": "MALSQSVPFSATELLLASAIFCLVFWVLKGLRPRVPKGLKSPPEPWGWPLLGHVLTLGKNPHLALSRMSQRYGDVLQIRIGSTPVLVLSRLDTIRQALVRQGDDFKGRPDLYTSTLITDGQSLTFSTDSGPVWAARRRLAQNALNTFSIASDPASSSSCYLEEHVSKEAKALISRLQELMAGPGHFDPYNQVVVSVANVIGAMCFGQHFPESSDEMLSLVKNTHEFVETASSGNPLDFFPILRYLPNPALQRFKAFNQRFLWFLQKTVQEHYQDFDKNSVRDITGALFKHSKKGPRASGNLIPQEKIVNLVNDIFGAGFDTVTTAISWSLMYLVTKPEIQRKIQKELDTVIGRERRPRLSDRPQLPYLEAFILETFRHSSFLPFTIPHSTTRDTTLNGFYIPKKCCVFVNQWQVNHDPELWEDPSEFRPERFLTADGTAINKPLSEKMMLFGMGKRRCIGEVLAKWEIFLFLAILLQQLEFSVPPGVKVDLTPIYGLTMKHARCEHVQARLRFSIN", "assay": "Inhibition of recombinant CYP1A2 (unknown origin) by fluorescence-based assay", "assay_type": "ADME", "method_in_brief": "as §5"}, "[27]": {"biological_target": "Cytochrome P450 3A4 (Homo sapiens, UniProt P08684)", "sequence (P08684 whole entry)": "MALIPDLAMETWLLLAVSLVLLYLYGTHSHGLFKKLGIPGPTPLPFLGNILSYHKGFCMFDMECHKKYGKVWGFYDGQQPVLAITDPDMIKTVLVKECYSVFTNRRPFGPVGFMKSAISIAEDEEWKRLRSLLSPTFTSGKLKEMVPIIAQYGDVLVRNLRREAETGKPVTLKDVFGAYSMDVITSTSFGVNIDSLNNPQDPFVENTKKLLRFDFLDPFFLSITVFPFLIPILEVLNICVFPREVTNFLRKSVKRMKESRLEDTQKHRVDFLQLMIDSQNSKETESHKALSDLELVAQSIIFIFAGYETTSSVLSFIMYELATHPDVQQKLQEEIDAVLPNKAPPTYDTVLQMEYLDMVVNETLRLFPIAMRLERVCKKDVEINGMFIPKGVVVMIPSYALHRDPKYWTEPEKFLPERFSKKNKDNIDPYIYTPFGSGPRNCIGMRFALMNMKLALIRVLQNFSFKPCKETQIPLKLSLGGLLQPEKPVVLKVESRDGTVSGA", "assay": "Inhibition of recombinant CYP3A4 (unknown origin) by fluorescence-based assay", "assay_type": "ADME"}, "[28]": {"biological_target": "Gamma-secretase", "assay": "Modulation of gamma secretase in human SH-SY5Y cells overexpressing wild type APP751 assessed as inhibition of amyloid beta (35 to 42 residues) formation incubated for overnight by ELISA", "assay_type": "cell-based", "method_in_brief": "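SHSY5Y-APP751 cells plated at 75K/well and incubated overnight at 37 °C, then treated 24 h over 10 concentrations ([…]–10 μM, 1:3.16 steps, in duplicate). Medium Aβ42 measured by sandwich ELISA (Aβ35–42 capture, AP-conjugated Aβ1–12 detection, CDP-Star luminescence) against an Aβ42 standard curve.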"}, "[29]": {"biological_target": "Cytochrome P450 2C9 (Homo sapiens, UniProt P11712)", "sequence (P11712 whole entry)": "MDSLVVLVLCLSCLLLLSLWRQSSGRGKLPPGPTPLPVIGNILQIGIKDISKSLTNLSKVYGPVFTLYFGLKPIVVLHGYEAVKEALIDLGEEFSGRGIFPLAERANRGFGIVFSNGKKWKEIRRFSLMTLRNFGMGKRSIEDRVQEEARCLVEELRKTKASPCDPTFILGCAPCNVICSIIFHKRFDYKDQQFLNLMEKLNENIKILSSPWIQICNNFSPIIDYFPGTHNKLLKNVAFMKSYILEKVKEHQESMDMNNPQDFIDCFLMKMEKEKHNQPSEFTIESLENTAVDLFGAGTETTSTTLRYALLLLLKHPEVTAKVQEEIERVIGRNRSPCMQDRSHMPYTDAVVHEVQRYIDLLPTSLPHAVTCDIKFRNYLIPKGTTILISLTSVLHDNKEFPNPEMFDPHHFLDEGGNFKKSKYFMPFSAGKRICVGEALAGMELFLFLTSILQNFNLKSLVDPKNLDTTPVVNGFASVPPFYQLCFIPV", "assay": "Inhibition of recombinant CYP2C9 (unknown origin) by fluorescence-based assay", "assay_type": "ADME", "method_in_brief": "as §5"}, "[30]": {"biological_target": "Cytochrome P450 2C19 (Homo sapiens, UniProt P33261)", "sequence (P33261 whole entry)": "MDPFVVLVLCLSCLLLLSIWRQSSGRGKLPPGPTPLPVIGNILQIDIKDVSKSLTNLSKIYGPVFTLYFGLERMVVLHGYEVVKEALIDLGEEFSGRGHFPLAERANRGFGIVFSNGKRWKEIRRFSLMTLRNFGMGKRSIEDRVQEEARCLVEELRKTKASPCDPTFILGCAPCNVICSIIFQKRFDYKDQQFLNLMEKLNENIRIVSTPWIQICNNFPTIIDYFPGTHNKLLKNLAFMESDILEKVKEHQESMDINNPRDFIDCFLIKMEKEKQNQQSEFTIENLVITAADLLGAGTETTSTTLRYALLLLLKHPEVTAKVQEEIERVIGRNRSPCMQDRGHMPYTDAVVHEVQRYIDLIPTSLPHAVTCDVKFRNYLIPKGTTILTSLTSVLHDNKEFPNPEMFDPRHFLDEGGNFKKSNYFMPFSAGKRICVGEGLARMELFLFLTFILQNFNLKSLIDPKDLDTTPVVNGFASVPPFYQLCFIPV", "assay": "Inhibition of recombinant CYP2C19 (unknown origin) by fluorescence-based assay", "assay_type": "ADME", "method_in_brief": "as §5"}, "[31]": {"assay": "Metabolic stability in mouse liver microsomes assessed as parent compound remaining at 1 uM incubated for 30 mins", "assay_type": "ADME, Microsome", "details": "0.5 h", "method_in_brief": "as §3"}}, "note": "Activity calls are given as the source filed them. The rule behind the calls is not given here."}
{"smiles": "CCn1nc2c(c1Nc1nc(-c3ccc(-n4cnc(C)c4)c(OC)n3)cs1)CCCC2", "values": [{"measurement": "BPR", "setting": "[1]", "value": 0.4}, {"measurement": "F", "setting": "[2]", "value": 100, "unit": "%"}, {"measurement": "BPR", "setting": "[3]", "value": 0.4}, {"measurement": "AUClast", "setting": "[4]", "value": 443, "unit": "ng·h/mL"}, {"measurement": "Stabilty", "setting": "[5]", "value": 36, "unit": "%"}, {"measurement": "Tmax", "setting": "[6]", "value": 4.98, "unit": "min"}, {"measurement": "solubility kinetic", "setting": "[7]", "value": 4.5, "unit": "µM"}, {"measurement": "inhibition (INH)", "setting": "[8]", "value": "Not Active"}, {"measurement": "AUC", "setting": "[9]", "value": 1243, "unit": "ng·h/mL"}, {"measurement": "Vdss", "setting": "[10]", "value": 1.413, "unit": "L/kg"}, {"measurement": "AUClast", "setting": "[11]", "value": 1089, "unit": "ng·h/mL"}, {"measurement": "Tmax", "setting": "[12]", "value": 15, "unit": "min"}, {"measurement": "IC50", "setting": "[13]", "value": "> 100", "unit": "µM"}, {"measurement": "PPB", "setting": "[14]", "value": 99.6, "unit": "%"}, {"measurement": "Cmax", "setting": "[15]", "value": 824, "unit": "ng/mL"}, {"measurement": "AUC", "setting": "[16]", "value": 463, "unit": "ng·h/mL"}, {"measurement": "EC50", "setting": "[17]", "value": 0.305, "unit": "µM"}, {"measurement": "IC50", "setting": "[18]", "value": 8.6, "unit": "µM"}, {"measurement": "F", "setting": "[19]", "value": 53.7, "unit": "%"}, {"measurement": "Activity", "setting": "[20]", "value": "inactive"}, {"measurement": "Cmax", "setting": "[21]", "value": 705, "unit": "ng/mL"}, {"measurement": "t1/2", "setting": "[22]", "value": 30, "unit": "min"}, {"measurement": "IC50", "setting": "[23]", "value": 0.104, "unit": "µM"}, {"measurement": "Stabilty", "setting": "[24]", "value": 71, "unit": "%"}, {"measurement": "IC50", "setting": "[25]", "value": 0.058, "unit": "µM"}, {"measurement": "IC50", "setting": "[26]", "value": "> 100", "unit": "µM"}, {"measurement": "IC50", "setting": "[27]", "value": 3.7, "unit": "µM"}, {"measurement": "IC50", "setting": "[28]", "value": 0.06, "unit": "µM"}, {"measurement": "IC50", "setting": "[29]", "value": 9, "unit": "µM"}, {"measurement": "IC50", "setting": "[30]", "value": 5.9, "unit": "µM"}, {"measurement": "Stabilty", "setting": "[31]", "value": 64, "unit": "%"}]}
